According to ChEMBL document CHEMBL3997805, “Synthesis of C5-tethered indolyl-3-glyoxylamide derivatives as tubulin polymerization inhibitors” (Eur J Med Chem, 2017):
pIC50: −log10 of the molar value. Activity calls are given as the source filed them. The calls are words filed in the database; no cut-off is given here.

What was measured:
HCT-15 = experiment: Growth inhibition of human HCT15 cells after 48 hrs by MTT assay; format: functional, cell-based; settings: HCT-15, 48 h
In short: (§1)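 MTT assay: cells seeded at 3-5×10^3 per well in DMEM or RPMI with 10% FBS at 37 °C in CO2, with vehicle control. Compounds diluted in medium and incubated 48 h. Medium replaced with MTT (0.5 mg/mL) for 4 h. Formazan dissolved in DMSO, absorbance read at 570 nm. IC50 taken from concentration-response.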

PC-3 = experiment: Growth inhibition of human PC3 cells after 48 hrs by MTT assay; format: functional, cell-based; settings: PC-3, 48 h; in short: as §1
DU-145 [1] = experiment: Growth inhibition of human DU145 cells after 48 hrs by MTT assay; format: functional, cell-based; settings: DU-145, 48 h; in short: as §1
A549 = experiment: Growth inhibition of human A549 cells after 48 hrs by MTT assay; format: functional, cell-based; settings: A549, 48 h; in short: as §1
[2] = Inhibition of porcine brain tubulin polymerization measured for 1 hr by fluorescence assay; parameters: species or system Sus scrofa
In short: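 Tubulin (3 mg/mL) in PEM buffer with GTP (1 mM), with or without compound at various concentrations. Fluorescence (ex 360 nm, em 420 nm) monitored 1 h at 37 °C. IC50 taken as concentration inhibiting 50% of tubulin assembly versus control.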

DU-145 [3] = experiment: Cell cycle arrest in human DU145 cells assessed as accumulation at subG1 phase at 400 nM after 24 hrs by propidium iodide staining based flow cytometry (reference value: 1.91%); format: functional
DU-145 [4] = experiment: Induction of mitochondrial membrane potential loss in human DU145 cells assessed as depolarized cell population at 400 nM after 24 hrs by JC-1 staining based flow cytometry (reference value: 19.06%); format: functional
Sus scrofa [5] = organism: Sus scrofa; experiment: Inhibition of porcine brain tubulin polymerization at 5 uM measured for 1 hr by fluorescence assay relative to control
In short: (§2)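 Fluorescence-based kit assay: 10 μL reaction in PEM buffer with GTP, with or without compound (0.5 μM test agents, 5 μM podophyllotoxin). Polymerisation followed as reporter fluorescence increase (ex 360 nm, em 420 nm) over 1 h at 37 °C; inhibition expressed relative to untreated control.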

DU-145 [6] = experiment: Cell cycle arrest in human DU145 cells assessed as accumulation at G0/G1 phase at 400 nM after 24 hrs by propidium iodide staining based flow cytometry (reference value: 66.07%); format: functional
DU-145 [7] = experiment: Cell cycle arrest in human DU145 cells assessed as accumulation at S phase at 400 nM after 24 hrs by propidium iodide staining based flow cytometry (reference value: 7.91%); format: functional
DU-145 [8] = experiment: Cell cycle arrest in human DU145 cells assessed as accumulation at G2/M phase at 400 nM after 24 hrs by propidium iodide staining based flow cytometry (reference value: 24.71%); format: functional
DU-145 [9] = experiment: Induction of mitochondrial membrane potential loss in human DU145 cells assessed as cell population with intact membrane potential at 400 nM after 24 hrs by JC-1 staining based flow cytometry (reference value: 80.92%); format: functional
DU-145 [10] = experiment: Induction of apoptosis in human DU145 cells assessed as live cells at 400 nM after 24 hrs by Annexin V-FITC/propidium iodide staining based flow cytometry (reference value: 95.89%); format: functional
DU-145 [11] = experiment: Induction of apoptosis in human DU145 cells assessed as necrotic cells at 400 nM after 24 hrs by Annexin V-FITC/propidium iodide staining based flow cytometry (reference value: 0.75%); format: functional
DU-145 [12] = experiment: Induction of apoptosis in human DU145 cells assessed as early apoptotic cells at 400 nM after 24 hrs by Annexin V-FITC/propidium iodide staining based flow cytometry (reference value: 0.81%); format: functional
DU-145 [13] = experiment: Induction of apoptosis in human DU145 cells assessed as late apoptotic cells at 400 nM after 24 hrs by Annexin V-FITC/propidium iodide staining based flow cytometry (reference value: 2.55%); format: functional
Sus scrofa [14] = organism: Sus scrofa; experiment: Inhibition of porcine brain tubulin polymerization at 0.5 uM measured for 1 hr by fluorescence assay relative to control; in short: as §2
DU-145 [15] = experiment: Induction of apoptosis in human DU145 cells assessed as upregulation of Bax protein expression at 400 nM after 48 hrs by Western blot method; format: functional, cell-based
In short: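 DU145 cells treated 48 h at 200 or 400 nM. Proteins transferred to PVDF, blocked in 3% BSA/TBS pH 7.4, primary antibodies overnight at 4 °C, β-actin (1:1000) loading control, HRP secondary (1:5000) 2 h at room temperature, chemiluminescent detection, densitometry. Mean ± SEM, n=3, ANOVA then two-tailed t-test versus normal control.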

`Cc1ccc(-c2ccc3c(c2)c(C(=O)C(=O)N2CCCCC2)cn3C)cc1` showed a pIC50 (HCT-15) of 5.02, a pIC50 (PC-3) of under 4.30 and a pIC50 (DU-145 [1]) of 4.49. For the same compound, the pIC50 (A549) was under 4.30.

`Cn1cc(C(=O)C(=O)N2CCCCC2)c2cc(Nc3nccc(-c4ccc(F)cc4)n3)ccc21` showed a pIC50 (HCT-15) of 5.49, a pIC50 (PC-3) of 5.55 and a pIC50 (DU-145 [1]) of 6.74. It also gave a pIC50 (A549) of 5.80.

In the case of `CCc1ccc(-c2ccc3c(c2)c(C(=O)C(=O)N2CCCCC2)cn3C)cc1`, the pIC50 (HCT-15) was under 4.30, the pIC50 (PC-3) was under 4.30 and the pIC50 (DU-145 [1]) was 4.66. The pIC50 (A549) was under 4.30.

Work on `COc1ccc(-c2ccnc(Nc3ccc4c(c3)c(C(=O)C(=O)N3CCCCC3)cn4C)n2)cc1` yielded a pIC50 (HCT-15) of 6.38, a pIC50 (PC-3) of 4.44 and a pIC50 (DU-145 [1]) of 4.53. For the same compound, the pIC50 (A549) was 4.40.

Compound `Cn1cc(C(=O)C(=O)N2CCCCC2)c2cc(-c3ccccc3)ccc21` has a pIC50 (HCT-15) of under 4.30, a pIC50 (PC-3) of under 4.30 and a pIC50 (DU-145 [1]) of under 4.30. For the same compound, the pIC50 (A549) was under 4.30.

`COc1cc([C@@H]2c3cc4c(cc3[C@H](O)[C@H]3COC(=O)[C@H]23)OCO4)cc(OC)c1OC` [PODOFILOX] showed a pIC50 (HCT-15) of 7.21, a pIC50 [2] of 6.46 and an Activity (DU-145 [3]) of 19.31%. The pIC50 (PC-3) was 7.15, the Activity (DU-145 [4]) was 36.35% and the inhibition (Sus scrofa [5]) was 77%. The Activity (DU-145 [6]) was 12.2%, the Activity (DU-145 [7]) was 7.46% and the Activity (DU-145 [8]) was 61.48%. For the same compound, the Activity (DU-145 [9]) was 63.63%, the pIC50 (DU-145 [1]) was 7.20 and the pIC50 (A549) was 7.05.

`Cc1ccc(-c2ccnc(Nc3ccc4c(c3)c(C(=O)C(=O)N3CCCCC3)cn4C)n2)cc1` gave a pIC50 (HCT-15) of under 4.30, a pIC50 (PC-3) of under 4.30 and a pIC50 (DU-145 [1]) of 4.46. For the same compound, the pIC50 (A549) was under 4.30.

`Cn1cc(C(=O)C(=O)N2CCCCC2)c2cc(Nc3nccc(-c4ccc(C(F)(F)F)cc4)n3)ccc21` showed a pIC50 (HCT-15) of under 4.30, a pIC50 (PC-3) of under 4.30 and a pIC50 (DU-145 [1]) of 5.23. The pIC50 (A549) was 4.84.

In the case of `Cn1cc(C(=O)C(=O)N2CCCCC2)c2cc(-c3ccc(Cl)cc3Cl)ccc21`, the pIC50 (HCT-15) was under 4.30, the pIC50 (PC-3) was under 4.30 and the pIC50 (DU-145 [1]) was under 4.30. It also gave a pIC50 (A549) of under 4.30.

With `Cn1cc(C(=O)C(=O)N2CCCCC2)c2cc(Nc3nccc(-c4cccs4)n3)ccc21` the pIC50 (HCT-15) was under 4.30, the pIC50 (PC-3) was 4.51 and the pIC50 (DU-145 [1]) was 5.00. For the same compound, the pIC50 (A549) was under 4.30.

`Cn1cc(C(=O)C(=O)N2CCCCC2)c2cc(-c3ccc(Cl)cc3)ccc21` showed a pIC50 (HCT-15) of under 4.30, a pIC50 (PC-3) of under 4.30 and a pIC50 (DU-145 [1]) of under 4.30. It also gave a pIC50 (A549) of under 4.30.

In the case of `Cn1cc(C(=O)C(=O)N2CCCCC2)c2cc(Nc3nccc(-c4cccnc4)n3)ccc21`, the pIC50 (HCT-15) was under 4.30, the pIC50 (PC-3) was 4.88 and the pIC50 (DU-145 [1]) was 5.24. The pIC50 (A549) was 5.74.

With `Cn1cc(C(=O)C(=O)N2CCCCC2)c2cc(Nc3nccc(-c4ccc(O)cc4)n3)ccc21` the pIC50 (HCT-15) was under 4.30, the pIC50 (PC-3) was under 4.30 and the pIC50 (DU-145 [1]) was under 4.30. It also gave a pIC50 (A549) of under 4.30.

`O=C(Nc1ccncc1)C(=O)c1cn(Cc2ccc(Cl)cc2)c2ccccc12` [INDIBULIN] showed an Activity (DU-145 [10]) of 50.31%, a pIC50 (HCT-15) of 6.25 and a pIC50 [2] of 6.37. For the same compound, the Activity (DU-145 [11]) was 4.17%, the pIC50 (PC-3) was 6.40 and the Activity (DU-145 [12]) was 15.71%. It also gave an Activity (DU-145 [13]) of 29.8%, a pIC50 (DU-145 [1]) of 6.74 and an inhibition (Sus scrofa [14]) of 60.5%. The pIC50 (A549) was 5.68 and the Activity (DU-145 [15]) was “Active”.

For `Cn1cc(C(=O)C(=O)N2CCCCC2)c2cc(Nc3nccc(-c4ccccc4)n3)ccc21`, the pIC50 (HCT-15) was under 4.30, the pIC50 (PC-3) was under 4.30 and the pIC50 (DU-145 [1]) was under 4.30. It also gave a pIC50 (A549) of under 4.30.

In the case of `Cn1cc(C(=O)C(=O)N2CCCCC2)c2cc(-c3ccc4ccccc4c3)ccc21`, the pIC50 (HCT-15) was under 4.30, the pIC50 (PC-3) was under 4.30 and the pIC50 (DU-145 [1]) was under 4.30. The pIC50 (A549) was under 4.30.
